Results published in the EternaBench riboswitch data.

Tested on: MS2 coat protein
Assay: apparent Kd, MS2 coat protein; higher = weaker binding; RNA-MaP array; FMN 200 µM where present
Method in brief: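 The apparent Kd is the median of filtered binding-curve fits, one per cluster, to green signal normalised to red-channel RNA signal and control-cluster median Fmax. The clusters were on Illumina sequencing chips, and stalled E. coli RNA polymerase had transcribed the designs on them. Titration used SNAP-549-labelled MS2 coat protein from 0.7 or 1.5 nM, doubling to 3 µM, without and then with constant ligand, in 100 mM Tris-HCl pH 7.5, 80 mM KCl, 4 mM MgCl2, BSA, DTT, yeast tRNA and Tween-20.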

[1] = designed as: OFF switch for flavin mononucleotide, no ligand
[2] = ligand present: flavin mononucleotide, designed as: OFF switch for flavin mononucleotide
[3] = designed as: ON switch for flavin mononucleotide, no ligand
[4] = ligand present: flavin mononucleotide, designed as: ON switch for flavin mononucleotide

Row | Sequence | apparent Kd [1] [nM] | apparent Kd [2] [nM] | apparent Kd [3] [nM] | apparent Kd [4] [nM]
1 | ACAUGAGGAUCACCCAUGUUAUGUUGGGUACUAAAUUAUUCGUAGGAUAUCGUAGCUAGUUUGUGCGAGAAGGACGCAGUUUUU | 257 | 277 | – | –
2 | AAUAUACAUGAGGAUCACCCAUGUUUUGGUGUAUGAGGAUAUAAAAACAAUUACAUAAAAUUAGAAGGCAUAACUA | – | – | 28.2 | 24
3 | AAUAUGUUGCAGAAGGUUAUAUUUUUUUCGUUCCUCAUGACAUGAGGAUCACCCAUGUAUUUGUUGAAGGAUAUGCAAUAUAUU | 19.9 | 17.6 | – | –
4 | CUUUUGUGAGGAUAUCAGGUGUGCUAGCGUACUGGUACAUCUGAGAAGGCACAUGAGGAUCACCCAUGUUCCUU | 13.4 | 29.2 | – | –
5 | AACGACUGAGGAUAUACAUGAGGAUCACCCAUGUAUUGAAAUACGUGCUUGGUCAACUGUAGAAGGCAGAAUAA | 15.7 | 40.6 | – | –
6 | CUUUAACACCAGAAGGACAUGAGGAUCACCCAUGUAGGAUAUGGGACUCCUAGUAGGCAUAUUGUGCUUCCGGUAGGACAAGGA | – | – | 478 | 62.2
7 | CGUAGCAAAGUGAGGAUAUCUAGAGCGAUAGCUCUAGAGAAGGCACAUGAGGAUCACCCAUGUGAUCAGCUACG | 276 | 899 | – | –
8 | GCCGAUUAAGUGAGGAUAUACCUAUGGAUACAUAGGUAGAAGGUACAUGAGGAUCACCCAUGUUCCUCAACGGC | 10.4 | 12.7 | – | –
9 | AUCAGCUCGUCAGGAUAUACGUCACUGCGUCAGCAGUGUGGUAAGAGCACAUGAGGAUCACCCAUGUAGAAGGGACGAGCUGAU | 6.31 | 9.48 | – | –
10 | UGCGUACAAGCAGACAUGAGGAUCACCCAUGUGGUCUCAUGCGAGGAUAUCGGGAAGGAGGAUUCCGAGAAGGUGCGGUGAGCC | – | – | 157 | 39.6
11 | AAUAAACUCACAGGAUAUAGCAGAGGUCGCGUGAACUUACAGACGACGAGGCUAGAAGGGUGACCACAUGAGGAUCACCCAUGU | – | – | 312 | 65.4
12 | UUAAUUAUACAAGGAUAUCUAUUGUAGUUUCGACUUACAUGAGGAUCACCCAUGUUAAUAUGUUUAGAGAAGGUGUAUUUUCUG | – | – | 51 | 49.5
13 | GGACAUGUACAGAAGGGCAAUUUAUUUAUUGAUUAUUUAGUUCUGUUUUGCAGGAUAUGUAAAACAUGAGGAUCACCCAUGUCC | – | – | 188 | 105
14 | CGCAGUACUUAGGUACUACACAUGAGGAUCACCCAUGUAUCACAGGAUAUGCAUGAUAUAUUCAGGCAGAAGGGUGAUCUUACC | – | – | 54.5 | 130
15 | CACACGAAAGUCGAACGAUGAUCCAGAAGGAGUAUAACAUGACAUGAGGAUCACCCAUGUGCCAACUAGGAUAUGGAUCAUGGG | 86.3 | 15.1 | – | –
16 | UCAGGAGUCACAGGAUAUCCGGCAUAGCAUACAGGAGAAGGGUGAUCACAAGCACAUGAGGAUCACCCAUGUGACAUUUGUGGA | – | – | 115 | 49.5
17 | AUAUGAUAGAUAGGAUAUACAGAUAAAUAAUAAGUAGAAGGAUCAAAUGGAAAUUAUACAUGAGGAUCACCCAUGUUUUUGAAU | – | – | 29 | 22.4
18 | UUUCUUGGGCAAGGAUAUCCUGUGCGGUUCCGGCUCGUGUCUGUCACAUGAGGAUCACCCAUGUGGGAGAAGGUGCCUGCAGUC | 6.22 | 7.07 | – | –
19 | CAUGUCUGAGGAUAUCGUUAUUUGUACAUGAGGAUCACCCAUGUCCUAUUUAUUAUAUUUCGAGAAGGCAGUGUAU | 16.9 | 18.2 | – | –

Row | Sequence | apparent Kd [1] [nM] | apparent Kd [2] [nM] | apparent Kd [3] [nM] | apparent Kd [4] [nM]
20 | CGUGUCGCAUGAGGAUAUGGUCAGCUUUGCUGACCAGAAGGCAUGUCAAUAGACAUGAGGAUCACCCAUGUAGUAAAGACACGA | – | – | 416 | 33.9
21 | CGCAAACAUGAGGAUCACCCAUGUCAAUGUGAUCAAGGAUAUGGGUUCCGAAAUGGAACACCAGAAGGUGAGUAAU | – | – | 142 | 37.3
22 | GUGUACAGAGGAUAUACAAGAGGAGUUACGAAAGUAACUUCACAUGAGGAUCACCCAUGUAGAAGGCUGUACAC | 24.6 | 39.5 | – | –
23 | CCUGAGUCAGGAUAUUGUACCGGCCUGAAGCCAGGCCGGCCCAAGAAGGGACAUGAGGAUCACCCAUGUGAAAA | 35.9 | 73.9 | – | –
24 | UCCUUAAACACAGGAUAUCCUGCCGUACAUGAGGAUCACCCAUGUCCGGUCGGAGAAGGGUGGCGAAGGUAUGUGCGAAUUAAG | – | – | 8.23 | 5.41
25 | UUGUUAUAUGUAGGAUAUGCAUAUUAUUAUUAUGCAGAAGGACAUGAGGAUCACCCAUGUAUAUUGUUAUUAUAUAUUAUAUAU | 24.2 | 32.5 | – | –
26 | CGUAGGAUCCAGAAGGCAUGAACAUGAGGAUCACCCAUGUUAAAAUACAUGAGGAUAUGGAUCCUACGAAAAGUGCGAAAGCAC | – | – | 5.75 | 4.99
27 | UUAAUUAUACAAGGAUAUCUAUUGUAGUUUCGACUGACAUGAGGAUCACCCAUGUAAAUAUGUUAAGAGAAGGUGUAUUUUAAA | – | – | 56.8 | 40.4
28 | CUCAUGUUAGGAUAUGCGCUCGACGUAGUGGUUGAGCUCUAGCAGAAGGAACAUGAGGAUCACCCAUGUUUGCA | 68.5 | 21.3 | – | –
29 | AUAUUGUGAGGAUAUCCAAUAUAUGACAUGAGGAUCACCCAUGUUUCCACUCGUACCUCCGGAGAAGGCACUUAAA | 20.5 | 23.2 | – | –
30 | CUGGUGUGAGGAUAUCAAAGACCUCGGGAAAGAACCGAGAAUGAGAAGGCACAUGAGGAUCACCCAUGUAACAA | 18.2 | 30.7 | – | –
31 | GAUAUGGGAGGAUAUGCAUAGAUAAAGAAACAUGUUCAACCACAUGAGGAUCACCCAUGUAGAAGGCCCAUAUC | 31.9 | 147 | – | –
32 | GACUUGUCAGGAUAUCUUACAUAAACAUCGUAGUUACAAUUGGAGAAGGGACAUGAGGAUCACCCAUGUUUGCG | 25.1 | 29.3 | – | –
33 | UUUAUUAAACAAGGAUAUCAUUUGUGUACAAGUUUUACAUGAGGAUCACCCAUGUUAAAUGGUUUUGAGAAGGUGUUUAGAAUU | – | – | 34.2 | 25.2
34 | GAAUAAUUGAUCCAAUUUUACAACAUGAGGAUCACCCAUGUGCAGGAUAUCGUGUGUGUUAUAUACGAGAAGGGCAAGAACUGU | 381 | 448 | – | –
35 | GGAUCGAAAGUGAGGAUAUGCUGGUCCUUGGAUCAGCAGAAGGCACAUGAGGAUCACCCAUGUGGUAACGGUCC | 33.8 | 172 | – | –
36 | CUGAGCUGAGGAUAUACAUGAGGAUCACCCAUGUGUUCGAGCUUGCGUACAGGCAGAUGUAGAAGGCAGUUCGG | 26.7 | 99.3 | – | –
37 | GGAAGACAAAGUCUUCCAUUACGAACAUGAGGAUCACCCAUGUAGGAUAUGCUUCUCAAAGAGAAGCAGAAGGACAUGUGUCUU | 26.6 | 134 | – | –
38 | GAUCCACAUGAGGAUCACCCAUGUGAGGAUAUGAUACUAUGUACUUCGGUACAUAGUAUCAGAAGGCACGGAUC | 27.1 | 31.6 | – | –

Row | Sequence | apparent Kd [1] [nM] | apparent Kd [2] [nM] | apparent Kd [3] [nM] | apparent Kd [4] [nM]
39 | AACUGACAUGAGGAUCACCCAUGUCAGGAUAUGAUUUGACGAAAUAAAACACGUCAUAUCAGAAGGGACAUGGA | 26.5 | 48.6 | – | –
40 | CUCCUCCUGGUCAGGAUAUGAGCUUUAUCGGAUAUUCAGAAGGGACAUGAGGAUCACCCAUGUAACGUCGCUGG | 14.8 | 17.2 | – | –
41 | UUUUGGUCAGGAUAUUGUUAGUUUAGUUGUUUGUAUUAGUUCGAGAAGGGACAUGAGGAUCACCCAUGUGGUUU | 71.8 | 58.9 | – | –
42 | UUGGACGUCGUAGGAUAUGUAGGAUAUUCCUACAUGAGGAUCACCCAUGUUGACAUGGAAGAAGGACAGAAGGAGGAUGUCCAU | – | – | 303 | 7.18
43 | GGUGGACAUGAGGAUCACCCAUGUGAGGAUAUCGGCUAUCUUCUCGCUGUCGGUUGCUCGAGAAGGCACAUUGU | 70.6 | 86.7 | – | –
44 | GCGAUUGCGUAGAAGGUACAAUUUAAUACAUUGUAAGGAUAUACUUACAUGAGGAUCACCCAUGUUAAUGGAAUUUGCAAUCGC | – | – | 16.7 | 10.8
45 | CACUGUUUAGAGGAUAUUUACGGGUCACACCCAGGAGAAGGCUGUACAUGAGGAUCACCCAUGUGGUGCGCCUG | 32.4 | 51.3 | – | –
46 | UAUUUUAACUAAGGAUAUCUAUAUUAAUUUGAAACAUGAGGAUCACCCAUGUUCAUGGGUUUAUAAGAGAAGGUAGAUGAAUAA | – | – | 48.7 | 20.7
47 | CAUAUGGGAGGAUAUGCAUAGAUAAAGAAACAUGUUCAACCACAUGAGGAUCACCCAUGUAGAAGGCCCAUAUG | 29.6 | 162 | – | –
48 | CUAGCUUGCACAGGAUAUAGGCUCGGAGCUUACAUGAGGAUCACCCAUGUAGUGCGAGUGAAGCACUAGAAGGGUGAUGGGUAG | – | – | 40.4 | 22.8
49 | GCACGGUUGGUAGGAUAUCAUUGCGAUUAGCUAUGAGAAGGACCACAUGAGGAUCACCCAUGUCCUCUAAUUAGCCUGCCGUGC | 152 | 355 | – | –
50 | CUUUUAUAAUAGAAGGUUGACUUUAAGUGGAUCACCCAUGUGUAGGUACAAAGGAUAUGUAGUUACAUGAGGAUCACCCAUGUU | – | – | 306 | 201
51 | GGGUACAUCGGAGGAUAUCGUGUAAAUACAUGAGGAUCACCCAUGUCGAUGGAGACAUCGGAGAUUGAGAAGGCCGAUGUACCG | – | – | 123 | 8.12
52 | UUGGACGUCGUAGGAUAUGUAGGAUAUUGCUACAUGAGGAUCACCCAUGUUGACAUGGAAGAAGGACAGAAGGACGAUGUCCAU | – | – | 43.8 | 5.59
53 | GCGAUUUUGUAAGGAUAUACACGAGUUUUAAGUGUAGAAGGUACUUACAUGAGGAUCACCCAUGUAUAAAUGUAUAAUGGUCGC | – | – | 12.4 | 9.82
54 | UAAUUGUGAGGAUAUUCGUAGUACACGGAGACGUGUAUUACGGAGAAGGCACAUGAGGAUCACCCAUGUUCCUU | 18.2 | 89.4 | – | –
55 | AAUUCACAUGAGGAUCACCCAUGUCAGGAUAUGGUGACGCGGGUUUCGGUGCGUGUUGCCAGAAGGGACGGCUG | – | 115 | – | –
56 | GGACAUGUCGUUUACAUGAGGAUCACCCAUGUCGAUGGACAUGAGGAUAUCGAUACGAAUCGUAUCGAGAAGGCAUGCAUGUCC | – | – | 42.8 | 18.5
